A short description of data set [1]: Cytotoxicity against KM mouse splenic lymphocytes. The settings on record: Splenic lymphocyte.
In data set [2] the test system is A549. The data set can be described thus: Cytotoxicity against human A549 cells after 24 hrs by MTT assay. The settings on record: A549, 24 h. The format is functional, cell-based. Background: Formazan colour is commonly taken as a measure of viable cells.
The subject of data set [3] is HepG2. Briefly: Cytotoxicity against human HepG2 cells after 24 hrs by MTT assay. In kind it is functional, cell-based. The settings on record: HepG2, 24 h.
For data set [4], the species on record is Sus scrofa. The data set can be described thus: Inhibition of Na(+)/K(+) ATPase in pig cerebral cortex assessed as release of inorganic phosphate at 50 uM after 15 mins by colorimetric method. In kind it is tissue-based.
A short description of data set [5]: Cytotoxicity against KM mouse splenic lymphocytes assessed as cell viability at 5 uM. On the set-up: species or system Splenic lymphocyte. The settings on record: read-out: Activity. The essentials:
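Spleens from KM mice were homogenized in PBS and centrifuged. The pellet was red-cell-lysed for 5 min (Tris-base 2.6 g/L, NH4Cl 7.47 g/L, pH 7.2), then passed through a 300-mesh sieve. The resulting lymphocytes were tested by MTT assay, and survival rate was scored at 5 μM.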

Data set [6] can be described thus: Inhibition of Na(+)/K(+) ATPase in pig cerebral cortex assessed as release of inorganic phosphate after 15 mins by colorimetric method.

pIC50: −log10 of the molar value. Activity calls are given as the source filed them. The rule behind the calls is not given here. Where only a bound is given, the exact number is not on record here.

For orientation: pIC50 means −log10 of the IC50, conventionally taken in molar units.

Turning to `C[C@@H]1O[C@@]12[C@@H]1O[C@@H]3C[C@H]2[C@@]2(C)CC[C@H]4[C@@H](CC[C@@H]5C[C@@H](O)CC[C@@]54C)[C@@]32O1`, the pIC50 in data set [1], in data set [2] and in data set [3] was less than 4.00 in each case.
For the compound `COC(=O)CCC(=O)C1=CC=C2[C@@H]3CC[C@@H]4C[C@@H](O)CC[C@]4(C)[C@H]3CC[C@]12C`, the inhibition result in data set [4] is “inactive”. In addition, the pIC50 in data set [1], in data set [2] and in data set [3] was less than 4.00 each time.
For `C/C=C(\C=O)[C@H]1[C@@H](OC(C)=O)[C@H]2O[C@]23[C@@H]2CC[C@@H]4C[C@@H](O)CC[C@]4(C)[C@H]2CC[C@]13C`, the figures for the pIC50 in data set [1], in data set [2] and in data set [3] were less than 4.00, 4.34 and less than 4.57, respectively.
On to `C=CC1=CO[C@]23C[C@H](OC(C)=O)[C@H]1[C@@]2(C)CC[C@H]1[C@H]3CC[C@@H]2C[C@@H](O)CC[C@@]21C`, for which the pIC50 in data set [1] was less than 4.00; in data set [2], less than 4.00; in data set [3], 4.19.
As to `C=CC1=CO[C@]23CC[C@H]1[C@@]2(C)CC[C@H]1[C@H]3CC[C@]2(O)C[C@@H](O)CC[C@]12C`, the inhibition entry in data set [4] is “inactive”. Besides, the pIC50 is 4.10 in data set [1], less than 4.00 in data set [2] and 4.16 in data set [3].
`C[C@]12CC[C@H](O)C[C@H]1CC[C@@H]1[C@@H]2CC[C@]2(C)[C@@H](c3ccc(=O)oc3)CC[C@]12O` [BUFALIN]: the viability at 5 µM in data set [5] is 100%. In addition, the results for the pIC50 in data set [2], in data set [3] and in data set [6] were 6.22, 6.22 and 7.96, respectively.
In the case of `C[C@]12CC[C@H](O)C[C@H]1CC[C@@H]1[C@@H]2CC[C@]2(C)[C@@H](c3ccc(=O)oc3)C[C@H]3O[C@]132` [BUFOGENIN], the pIC50 is less than 4.00 in data set [1], less than 4.00 in data set [2] and 4.36 in data set [3].
For the compound `CC(=O)O[C@H]1C[C@]2(O)[C@@H]3CC[C@@H]4C[C@@H](O)CC[C@]4(C)[C@H]3CC[C@]2(C)[C@H]1c1ccc(=O)oc1` [BUFOTALIN], the viability at 5 µM in data set [5] was 100%. For the same compound, the pIC50 is 6.05 in data set [2] and 6.30 in data set [3].
Turning to `CC(=O)O[C@H]1[C@H]2O[C@]23[C@@H]2CC[C@@H]4C[C@@H](O)CC[C@]4(C)[C@H]2CC[C@]3(C)[C@H]1c1ccc(=O)oc1` [CINOBUFAGIN], in data set [5], the viability at 5 µM stood at 100%. Further, the figures for the pIC50 in data set [2] and in data set [3] were 5.19 and 5.26, respectively.
`COc1cccc2c1C(=O)c1c(O)c3c(c(O)c1C2=O)C[C@@](O)(C(=O)CO)C[C@@H]3O[C@H]1C[C@H](N)[C@H](O)[C@H](C)O1` [DOXORUBICIN] showed a pIC50 in data set [2] of 7.00.
`C[C@]12CC[C@H](O)C[C@@]1(O)CC[C@@H]1[C@@H]2CC[C@]2(C)[C@@H](c3ccc(=O)oc3)CC[C@]12O` [TELOCINOBUFAGIN]: the viability at 5 µM in data set [5] worked out at 100%. The values for the pIC50 in data set [2] and in data set [3] were 5.52 and 5.62, respectively.

The values are drawn from ChEMBL document CHEMBL2429730, “C23 steroids from the venom of Bufo bufo gargarizans” (J Nat Prod, 2013).
